From publication PMC4130767 (Bioorganic & medicinal chemistry letters, 2014)

Tested on: serine hydrolases in the HeLa cell membrane protein fraction
Assay: ABPP-SILAC identification of serine hydrolase targets in cells
Assay type: cell-based
Settings: 20 μM, 4 h, FP-biotin probe
In short: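 Intact HeLa cells were cultured with test compound at 20 μM or DMSO control for 4 h. Membrane proteins were then isolated and labelled with FP-biotin probe for ABPP-SILAC. The read-out is the light/heavy ratio per serine hydrolase: 1 means no inhibition and 0 means complete inhibition. Two independent replicates were run.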

SMILES	selectivity/sensitivity profile against serine hydrolases
O=C(N1CCCCC1)n1cccn1 [compound 10]	more selective nature
N#Cc1cnn(C(=O)N2CCCCC2)c1 [compound 12]	more sensitive nature
